Reference: ChEMBL document CHEMBL1156112, “Discovery of 3-(1H-indol-3-yl)-4-[2-(4-methylpiperazin-1-yl)quinazolin-4-yl]pyrrole-2,5-dione (AEB071), a potent and selective inhibitor of protein kinase C isotypes” (J Med Chem, 2009)

Columns and labels:
[1] = Dissociation constant, pKa of the compound; format: physicochemical
[2] = molecular target: T1, Protein kinase C epsilon type (Homo sapiens, UniProt Q02156); assay: Inhibition of PKCepsilon by SPA
T1 sequence (Q02156 whole entry): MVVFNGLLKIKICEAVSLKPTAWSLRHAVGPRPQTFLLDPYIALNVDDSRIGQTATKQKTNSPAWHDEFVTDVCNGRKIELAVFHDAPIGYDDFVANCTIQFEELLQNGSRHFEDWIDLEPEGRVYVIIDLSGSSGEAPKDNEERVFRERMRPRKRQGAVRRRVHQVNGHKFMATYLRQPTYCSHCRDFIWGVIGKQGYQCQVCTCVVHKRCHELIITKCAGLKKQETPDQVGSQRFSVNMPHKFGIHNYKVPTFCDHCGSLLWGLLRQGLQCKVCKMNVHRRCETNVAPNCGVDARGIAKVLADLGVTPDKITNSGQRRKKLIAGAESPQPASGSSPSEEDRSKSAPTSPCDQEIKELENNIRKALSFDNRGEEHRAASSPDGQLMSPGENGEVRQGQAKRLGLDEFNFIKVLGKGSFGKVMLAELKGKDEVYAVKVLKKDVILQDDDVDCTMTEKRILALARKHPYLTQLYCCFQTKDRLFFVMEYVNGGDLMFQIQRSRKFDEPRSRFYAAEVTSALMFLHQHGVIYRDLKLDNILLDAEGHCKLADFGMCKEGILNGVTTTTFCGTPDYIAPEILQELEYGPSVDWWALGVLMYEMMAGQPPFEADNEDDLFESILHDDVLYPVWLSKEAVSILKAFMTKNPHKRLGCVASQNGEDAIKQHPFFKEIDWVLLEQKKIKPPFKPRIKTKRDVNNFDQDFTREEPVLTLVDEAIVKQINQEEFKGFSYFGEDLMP

[3] = molecular target: Protein kinase C theta type (Homo sapiens, UniProt Q04759); assay: Inhibition of PKCtheta by SPA
Sequence of Protein kinase C theta type (Q04759 whole entry): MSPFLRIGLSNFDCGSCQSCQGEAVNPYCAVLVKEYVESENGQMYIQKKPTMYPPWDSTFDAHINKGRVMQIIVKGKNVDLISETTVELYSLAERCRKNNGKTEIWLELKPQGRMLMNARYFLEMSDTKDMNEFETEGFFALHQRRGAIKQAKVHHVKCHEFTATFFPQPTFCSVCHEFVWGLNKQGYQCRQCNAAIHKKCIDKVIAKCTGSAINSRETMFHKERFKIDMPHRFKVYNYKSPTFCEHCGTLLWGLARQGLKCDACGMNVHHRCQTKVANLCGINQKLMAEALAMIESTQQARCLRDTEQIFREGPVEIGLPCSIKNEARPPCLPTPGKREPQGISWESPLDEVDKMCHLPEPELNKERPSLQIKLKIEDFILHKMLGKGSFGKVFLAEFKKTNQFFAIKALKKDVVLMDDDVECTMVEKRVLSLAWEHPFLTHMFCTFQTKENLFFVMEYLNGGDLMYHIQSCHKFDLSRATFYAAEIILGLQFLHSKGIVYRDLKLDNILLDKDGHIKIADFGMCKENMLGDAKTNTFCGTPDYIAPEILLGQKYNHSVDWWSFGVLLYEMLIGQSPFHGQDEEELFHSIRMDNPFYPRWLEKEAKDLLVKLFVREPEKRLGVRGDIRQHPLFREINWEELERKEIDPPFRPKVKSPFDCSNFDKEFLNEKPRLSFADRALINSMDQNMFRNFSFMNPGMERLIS

[4] = molecular target: Protein kinase C alpha type (Homo sapiens, UniProt P17252); assay: Inhibition of PKCalpha by SPA
[5] = cells; settings: Homo sapiens, Jurkat
[6] = molecular target: Protein kinase C beta type (Homo sapiens, UniProt P05771); assay: Inhibition of PKCbeta1 by SPA
Sequence of Protein kinase C beta type (P05771 whole entry): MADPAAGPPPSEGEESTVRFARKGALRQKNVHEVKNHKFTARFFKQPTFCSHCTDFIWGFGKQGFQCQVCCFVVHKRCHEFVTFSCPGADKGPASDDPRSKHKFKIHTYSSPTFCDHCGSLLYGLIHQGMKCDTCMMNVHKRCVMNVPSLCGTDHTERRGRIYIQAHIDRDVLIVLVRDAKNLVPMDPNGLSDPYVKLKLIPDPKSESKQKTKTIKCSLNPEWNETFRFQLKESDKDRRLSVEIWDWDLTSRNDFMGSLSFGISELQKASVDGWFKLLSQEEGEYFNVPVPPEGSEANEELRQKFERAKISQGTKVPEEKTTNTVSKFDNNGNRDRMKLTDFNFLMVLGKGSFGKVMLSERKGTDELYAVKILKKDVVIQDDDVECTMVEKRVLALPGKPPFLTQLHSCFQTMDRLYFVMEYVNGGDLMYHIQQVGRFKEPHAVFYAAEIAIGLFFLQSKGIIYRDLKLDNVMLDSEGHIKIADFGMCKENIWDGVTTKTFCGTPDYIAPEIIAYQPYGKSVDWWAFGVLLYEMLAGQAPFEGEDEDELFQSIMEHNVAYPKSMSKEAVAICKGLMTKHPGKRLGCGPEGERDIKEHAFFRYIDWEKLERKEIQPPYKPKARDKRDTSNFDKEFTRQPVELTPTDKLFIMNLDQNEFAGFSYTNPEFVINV

[7] = molecular target: Protein kinase C delta type (Homo sapiens, UniProt Q05655); assay: Inhibition of PKCdelta by SPA
Sequence of Protein kinase C delta type (Q05655 whole entry): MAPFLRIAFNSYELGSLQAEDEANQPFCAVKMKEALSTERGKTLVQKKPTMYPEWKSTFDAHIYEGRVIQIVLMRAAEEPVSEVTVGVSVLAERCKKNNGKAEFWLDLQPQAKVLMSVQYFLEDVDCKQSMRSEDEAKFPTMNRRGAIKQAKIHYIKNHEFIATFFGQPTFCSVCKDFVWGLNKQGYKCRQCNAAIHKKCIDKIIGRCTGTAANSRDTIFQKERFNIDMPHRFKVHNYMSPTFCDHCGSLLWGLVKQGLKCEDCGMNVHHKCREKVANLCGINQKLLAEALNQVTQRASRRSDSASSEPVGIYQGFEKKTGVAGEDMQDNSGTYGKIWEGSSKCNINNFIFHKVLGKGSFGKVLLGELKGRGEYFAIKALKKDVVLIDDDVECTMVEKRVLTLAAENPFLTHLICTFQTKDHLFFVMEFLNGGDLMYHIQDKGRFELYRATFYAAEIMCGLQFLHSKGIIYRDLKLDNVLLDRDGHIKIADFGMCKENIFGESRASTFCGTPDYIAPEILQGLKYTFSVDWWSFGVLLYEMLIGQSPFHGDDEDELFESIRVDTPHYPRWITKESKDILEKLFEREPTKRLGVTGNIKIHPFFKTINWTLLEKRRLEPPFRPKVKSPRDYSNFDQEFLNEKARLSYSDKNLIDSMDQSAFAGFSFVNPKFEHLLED

[8] = molecular target: Protein kinase C eta type (Homo sapiens, UniProt P24723); assay: Inhibition of PKCeta by SPA
Sequence of Protein kinase C eta type (P24723 whole entry): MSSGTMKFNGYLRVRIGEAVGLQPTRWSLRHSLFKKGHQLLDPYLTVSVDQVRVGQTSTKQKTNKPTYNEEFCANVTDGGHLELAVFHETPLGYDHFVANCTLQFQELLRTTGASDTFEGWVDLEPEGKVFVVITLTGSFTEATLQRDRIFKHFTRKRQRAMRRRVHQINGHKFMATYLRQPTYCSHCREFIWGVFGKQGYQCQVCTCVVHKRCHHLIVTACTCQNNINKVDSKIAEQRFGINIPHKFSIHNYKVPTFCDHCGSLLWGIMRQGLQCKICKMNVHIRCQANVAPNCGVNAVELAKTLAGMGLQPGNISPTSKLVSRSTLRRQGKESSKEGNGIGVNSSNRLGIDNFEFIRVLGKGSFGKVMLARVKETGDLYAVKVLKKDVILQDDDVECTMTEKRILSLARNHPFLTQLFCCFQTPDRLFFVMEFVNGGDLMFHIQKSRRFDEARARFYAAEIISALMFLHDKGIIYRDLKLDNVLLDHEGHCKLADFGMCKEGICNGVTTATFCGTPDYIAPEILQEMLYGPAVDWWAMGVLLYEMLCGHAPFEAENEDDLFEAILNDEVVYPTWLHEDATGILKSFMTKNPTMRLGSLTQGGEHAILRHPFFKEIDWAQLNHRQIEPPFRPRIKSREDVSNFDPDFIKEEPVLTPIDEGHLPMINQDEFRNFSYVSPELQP

[9] = Tmax in OFA rat at 20 mg/kg, po; format: ADME, organism-based; design: dose 20 mg/kg, route oral; settings: in vivo
Method in brief: (§1)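 Rats dosed either 5 mg/kg iv in 75% saline (0.9%)-25% PEG400 or 20 mg/kg po in 75% water-25% PEG400. OFA or Lewis rats were used depending on the compound. Values are averages of three animals. AUC is extrapolated to infinity. Oral bioavailability (F) comes from the po and iv exposures.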

[10] = AUC (0 to infinity) in OFA rat at 20 mg/kg, po; format: ADME, organism-based; design: dose 20 mg/kg, route oral, time infinity; settings: plasma; method in brief: as §1
[11] = Oral bioavailability in OFA rat at 20 mg/kg, po; format: ADME, organism-based; settings: in vivo; method in brief: as §1
[12] = Cmax in OFA rat at 20 mg/kg, po; format: ADME, organism-based; design: dose 20 mg/kg, route oral; settings: in vivo; method in brief: as §1
[13] = Volume of distribution at steady state in OFA rat at 5 mg/kg, iv; format: ADME, organism-based; design: dose 5 mg/kg, route intravenous; settings: in vivo, read-out: Vdss; method in brief: as §1
[14] = AUC (0 to infinity) in OFA rat at 5 mg/kg, iv; format: ADME, organism-based; design: time infinity, dose 5 mg/kg, route intravenous; settings: plasma; method in brief: as §1
[15] = Clearance in OFA rat at 5 mg/kg, iv; format: ADME, organism-based; design: dose 5 mg/kg, route intravenous; settings: in vivo; method in brief: as §1
[16] = Elimination half life in OFA rat at 5 mg/kg, iv; format: ADME, organism-based; design: dose 5 mg/kg, route intravenous; settings: in vivo, read-out: beta t1/2 (converted); method in brief: as §1

Compound | pKa [1] | IC50 [2] [nM] | IC50 [3] [nM] | IC50 [4] [nM] | IC50 [5] [nM] | IC50 [6] [nM] | IC50 [7] [nM] | IC50 [8] [nM] | Tmax [9] [h] | AUC(0-inf) [10] [ng·h/mL] | bioavailability [11] [%] | Cmax [12] [ng/mL] | Vd [13] [L/kg] | AUC(0-inf) [14] [ng·h/mL] | clearance [15] [mL/min/kg] | half-life [16] [h]
CN1CCN(c2cccc(C3=C(c4c[nH]c5ccccc45)C(=O)NC3=O)c2)CC1 | 7.5 | 59 | 76 | 7.1 | 277 | 36 | 97 | 36 | – | – | – | – | – | – | – | –
CN(C)CCCn1cc(C2=C(c3c[nH]c4ccccc34)C(=O)NC2=O)c2ccccc21 [GF-109203] | – | 6.6 | 6.7 | 2.3 | – | 1.6 | 8.7 | 10 | – | – | – | – | – | – | – | –
O=C1NC(=O)C(c2c[nH]c3ccccc23)=C1c1nc(N2CCOCC2)nc2ccccc12 | – | 1820 | 1380 | 1500 | > 3700 | 1270 | 794 | 2540 | – | – | – | – | – | – | – | –
CN(C)CCOc1cc(C2=C(c3c[nH]c4ccccc34)C(=O)NC2=O)c2ccccc2c1 | – | 5.5 | 3.3 | 2.2 | 69 | 2.1 | 4.4 | 11 | 0.5 | 154 | 1 | 16.2 | 48.2 | 2690 | 30.9 | 20.6
CN(C)CCCn1cc(C2=C(c3n[nH]c4ccccc34)C(=O)NC2=O)c2ccccc21 | – | > 315 | > 315 | > 315 | – | > 315 | > 315 | > 315 | – | – | – | – | – | – | – | –
